Series [1] relates to Leishmania donovani. The series is described as follows: Antileishmanial activity against Leishmania donovani infected in hamster. Format: functional, organism-based.
The test system of series [2] is Plasmodium cynomolgi. The series is described as follows: Antimalarial activity against Plasmodium cynomolgi infected in rhesus monkey assessed as infection cure at 1 mg/kg administered via stomach tube once daily for 7 days with 2.5 mg of base/kg of chloroquine. In kind it is functional, organism-based. Details: dose 1 mg/kg.
In series [3] the test system is Plasmodium cynomolgi. Put plainly: Antimalarial activity against Plasmodium cynomolgi infected in rhesus monkey assessed as time duration between end of treatment and relapse at 1 mg/kg administered via stomach tube once daily for 7 days with 2.5 mg of base/kg of chloroquine1. Format: functional.
Series [4] concerns Plasmodium cynomolgi. Put plainly: Antimalarial activity against Plasmodium cynomolgi infected in rhesus monkey assessed as time duration between end of treatment and relapse at 0.5 mg/kg administered via stomach tube once daily for 7 days with 2.5 mg of base/kg of chloroquine1. Format: functional.
For series [5], the system named is Plasmodium cynomolgi. The series is described as follows: Antimalarial activity against Plasmodium cynomolgi infected in rhesus monkey assessed as infection cure at 0.5 mg/kg administered via stomach tube once daily for 7 days with 2.5 mg of base/kg of chloroquine. Format: functional, organism-based. Details: dose 0.5 mg/kg.
Series [6] relates to Plasmodium berghei. The series is described as follows: Antimalarial activity against blood schizont stage of Plasmodium berghei infected in mouse assessed as mean survival time at 160 mg/kg (reference value: 6.2 +/- 0.5 days). In kind it is functional.
Series [7] deals with Plasmodium berghei yoelii. Put plainly: Antimalarial activity against sporozoite stage of Plasmodium berghei yoelii infected in mouse assessed as survival at 2.5 mg/kg, po after 30 days. In kind it is functional, organism-based. On the set-up: dose 2.5 mg/kg. A digest of the protocol: (§1)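 Mice infected with P. berghei yoelii (sporozoite challenge) were dosed on the day of challenge, in groups of five, either orally or subcutaneously at several dose levels. Compound was dissolved or suspended in 0.5% hydroxyethylcellulose–0.1% Tween 80. Prophylactic activity was read as survival of treated mice to 30 days, reported as cures per number treated, with toxic deaths noted.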

Series [8] relates to Plasmodium berghei. Put plainly: Antimalarial activity against blood schizont stage of Plasmodium berghei infected in mouse assessed as mean survival time at 320 mg/kg (reference value: 6.2 +/- 0.5 days). In kind it is functional.
Series [9] has as its system Plasmodium berghei. The series is described as follows: Antimalarial activity against blood schizont stage of Plasmodium berghei infected in mouse assessed as mean survival time at 80 mg/kg (reference value: 6.2 +/- 0.5 days). Format: functional.
Series [10] relates to Plasmodium berghei yoelii. Put plainly: Antimalarial activity against sporozoite stage of Plasmodium berghei yoelii infected in mouse assessed as survival at 2.5 mg/kg, sc after 30 days. In kind it is functional, organism-based. On the set-up: dose 2.5 mg/kg. In outline:
as §1

Series [11] concerns Plasmodium berghei. The series is described as follows: Antimalarial activity against blood schizont stage of Plasmodium berghei infected in mouse assessed as mean survival time at 640 mg/kg (reference value: 6.2 +/- 0.5 days). In kind it is functional.
For series [12], the system named is Plasmodium berghei. Put plainly: Antimalarial activity against blood schizont stage of Plasmodium berghei infected in mouse assessed as mean survival time at 20 mg/kg (reference value: 6.2 +/- 0.5 days). Format: functional.
Series [13] relates to Plasmodium berghei. Put plainly: Antimalarial activity against blood schizont stage of Plasmodium berghei infected in mouse assessed as mean survival time at 40 mg/kg (reference value: 6.2 +/- 0.5 days). Format: functional.
In series [14] the test system is Plasmodium berghei yoelii. Put plainly: Antimalarial activity against sporozoite stage of Plasmodium berghei yoelii infected in mouse assessed as survival at 10 mg/kg, sc after 30 days. Format: functional, organism-based. Details: dose 10 mg/kg. In outline:
as §1

Series [15] deals with Mus musculus. The series is described as follows: Toxicity in mouse infected with Plasmodium berghei assessed as death at 320 mg/kg after 2 to 5 days. In kind it is organism-based. The conditions noted are these: in vivo. On the set-up: dose 320 mg/kg.
Series [16] deals with Mus musculus. Put plainly: Toxicity in mouse infected with Plasmodium berghei assessed as death at 640 mg/kg after 2 to 5 days. The conditions noted are these: in vivo. Details: dose 640 mg/kg. Format: organism-based.
Series [17] deals with Plasmodium cynomolgi. Put plainly: Antimalarial activity against Plasmodium cynomolgi infected in rhesus monkey assessed as time duration between end of treatment and relapse at 0.25 mg/kg administered via stomach tube once daily for 7 days with 2.5 mg of base/kg of chloroquine1. In kind it is functional, organism-based. On the set-up: dose 0.25 mg/kg.
In series [18] the test system is Plasmodium cynomolgi. Put plainly: Antimalarial activity against Plasmodium cynomolgi infected in rhesus monkey assessed as infection cure at 0.25 mg/kg administered via stomach tube once daily for 7 days with 2.5 mg of base/kg of chloroquine. In kind it is functional, organism-based. On the set-up: dose 0.25 mg/kg.
In series [19] the test system is Plasmodium berghei yoelii. Put plainly: Antimalarial activity against sporozoite stage of Plasmodium berghei yoelii infected in mouse assessed as survival at 160 mg/kg, sc after 30 days. On the set-up: dose 160 mg/kg. Format: functional, organism-based. A digest of the protocol:
as §1

In series [20] the test system is Plasmodium berghei yoelii. Put plainly: Antimalarial activity against sporozoite stage of Plasmodium berghei yoelii infected in mouse assessed as survival at 10 mg/kg, po after 30 days. Format: functional, organism-based. On the set-up: dose 10 mg/kg. In outline: as §1

Activity calls are given as the source filed them. The calls are words filed in the database; no cut-off is given here.

With `CC/C(C)=C\c1ccnc2c(NC(C)CCCN)cc(OC)cc12` (stereo unspecified), the outcome in series [1] was inactive.
On to `COc1cc(NC(C)CCCN)c2nccc(CC3CCCCC3)c2c1.O=C(O)/C=C/C(=O)O` (stereo unspecified), for which the result in [2], in series [5] and in series [1] was inactive. Also, the Time in series [3] worked out at 7 days; in series [4] it was 6 days.
Take `CC/C=C/c1ccnc2c(NC(C)CCCN)cc(OC)cc12.O=C(O)/C=C/C(=O)O` (stereo unspecified): the MSD in series [6] amounted to 7.5 days; in series [8] it was 9.5 days; in [9], 6.5 days; in series [11], 10.3 days; in series [12], 3.1 days; in [13], 5.1 days. The outcome in [7], in series [2], in series [5], in series [10] and in series [1] was inactive. The Time stood at 10 days in [3] and 6 days in series [4].
Turning to `C/C=C/c1ccnc2c(NC(C)CCCN)cc(OC)cc12.O=C(O)/C=C/C(=O)O` (stereo unspecified), the outcome in series [2], in series [14], in [5] and in series [1] was inactive. The figures for the Time in [3] and in [4] were 18 days and 8 days, respectively.
Regarding `CCC(C)Cc1ccnc2c(NC(C)CCCN)cc(OC)cc12.O=C(O)/C=C/C(=O)O` (stereo unspecified), the outcome in series [2], in series [5] and in series [1] was inactive. Besides, the Time in series [3] turned out to be 9 days; in [4], 7 days.
With `COc1cc(NC(C)CCCN)c2nccc(CCCC3CCCCC3)c2c1.O=C(O)/C=C/C(=O)O` (stereo unspecified), the outcome in series [2], in series [5] and in series [1] was inactive. For the same compound, the Time was found to be 8 days in series [3] and 6 days in [4]. The MSD in series [8] worked out at 0.9 days; in series [9], 0.4 days; in series [12], 0.3 days.
Regarding `COc1cc(NC(C)CCCN)c2ncccc2c1` (stereo unspecified) [PRIMAQUINE], the Activity entry in series [15] and in series [16] was “Toxic” each time. In addition, the results for the MSD in series [9], in [12] and in series [13] were 9.4 days, 4 days and 5 days, respectively.
With `C/C=C\c1ccnc2c(NC(C)CCCN)cc(OC)cc12.O=C(O)/C=C/C(=O)O` (mixture of isomers), the outcome in series [17], in [7], in series [2], in [18], in [5] and in series [1] was inactive. Further, the Time in series [3] and in series [4] was 6 days throughout.
As to `COc1cc(NC(C)CCCN)c2nccc(/C=C/C3CCCCC3)c2c1` (stereo unspecified), the result in [14], in series [19], in series [1] and in [20] was inactive.
Turning to `CCCc1ccnc2c(NC(C)CCCN)cc(OC)cc12.O=C(O)/C=C/C(=O)O` (stereo unspecified), the result in series [2], in series [5] and in series [1] was inactive. The Time in series [3] is 23 days; in series [4], 7 days.
With `Br.COc1cc(NC(C)CCCN)c2nccc(/C=C/CC3CCCCC3)c2c1` (stereo unspecified), the MSD is -0.4 days in series [8], 0.9 days in [9] and 0.4 days in series [12]. Further, the outcome in [1] was inactive.
Consider `CCCCc1ccnc2c(NC(C)CCCN)cc(OC)cc12.O=C(O)/C=C/C(=O)O` (stereo unspecified), for which the result in series [7], in series [2], in [14], in series [5] and in series [1] was inactive. For the same compound, the Time in [3] came out at 22 days; in [4], 5 days.
As for `COc1cc(NC(C)CCCN)c2nccc(C=C(C)C)c2c1` (stereo unspecified), in series [1], the outcome was inactive.
Take `COc1cc(NC(C)CCCN)c2nccc(CCC3CCCCC3)c2c1.O=C(O)/C=C/C(=O)O` (stereo unspecified): the MSD in series [6] was 0.3 days; in [11], 0.5 days; in [13], 0.3 days. Besides, the outcome in series [1] was inactive.

The values are drawn from ChEMBL document CHEMBL3271992, “Synthesis of 4-alkyl and 4-(beta-alkylvinyl) derivatives of primaquine as potential antimalarials” (J Med Chem, 1979).
